Measured values pooled from the literature.
Lines come from different studies, so protocols differ.
MAOA: Amine oxidase [flavin-containing] A (MAOA, Homo sapiens, UniProt P21397)
ahcY: ahcY (Saccharolobus solfataricus, UniProt P50252)
CTSS: Cathepsin S (CTSS, Homo sapiens, UniProt P25774)

`C#CCN(C)CCCCCCOc1cccc(CN(C)c2c3c(nc4ccc(F)cc24)CCCC3)c1` gave an IC50 of 50.7 µM (MAOA; enzyme activity; inhibitor; fluorescence).
The IC50 of `CC(=O)N(CC#Cc1cccc(C(N)=O)c1)C[C@H]1C[C@@H](n2ccc3c(Cl)ncnc32)[C@H](O)[C@@H]1O` is reported as greater than 333 µM (ahcY; enzyme activity; inhibitor).
With `C#CCN(C)CCCCCOCc1ccc(CN(C)c2c3c(nc4ccc(C)cc24)CCCC3)cc1` the IC50 was 0.53 µM (MAOA; enzyme activity; inhibitor; fluorescence).
The IC50 of `Cc1ccc(F)c(CNS(=O)(=O)c2cccc3cccnc23)c1` is reported as 1.81 µM (Amine oxidase [flavin-containing] B (Maob, Mus musculus, UniProt Q8BW75); enzyme activity; inhibitor; fluorescence).
`CC(C)C[C@H](NC(=O)[C@H]1O[C@@H]1C(=O)O)C(=O)NCCCCN=C(N)N` has an IC50 of 0.00073 µM (CTSS; enzyme activity; inhibitor).
With `O=C(O)[C@@H]1CS[C@H]2CS[C@H](CCS)N21` the IC50 was greater than 1000 µM (sfhI (Serratia fonticola, UniProt Q9RMI1); enzyme activity; inhibitor).
For `CN(C)c1cccc2c(S(=O)(=O)NCCCCCCCCCCC(=O)O)cccc12`, the Kd was 0.2 µM (Fatty acid-binding protein, liver (FABP1, Homo sapiens, UniProt P07148); binding; fluorescence).
The IC50 of `C#CCN(C)CCCCCCCCOCc1ccc(CN(C)c2c3c(nc4ccccc24)CCCC3)cc1` is reported as 8.29 µM (MAOA; enzyme activity; inhibitor; fluorescence).
`CC[C@H](C)[C@H](NC(=O)[C@H](Cc1ccc(O)cc1)NC(=O)[C@@H](NC(=O)[C@H](CCCNC(=N)N)NC(=O)[C@@H](N)CC(=O)O)C(C)C)C(=O)N[C@@H](Cc1cnc[nH]1)C(=O)N1CCC[C@H]1C(=O)N[C@@H](Cc1ccccc1)C(=O)O` has an IC50 of 4.9 µM (Angiotensin-converting enzyme 2 (ACE2, Homo sapiens, UniProt Q9BYF1); enzyme activity; inhibitor; fluorescence).
The IC50 of `CNC(=O)c1ccc(-c2cnn3ccc(C(=O)N(C)c4ccc(Cl)c(C(=O)OC)c4)cc23)cc1` is reported as greater than 30 µM (MAOA; cell-free assay).
The IC50 of `NC(=O)c1cccc(C#CCN(CC[C@H](N)C(=O)O)C[C@H]2O[C@@H](n3cnc4c(N)ncnc43)[C@H](O)[C@@H]2O)c1` is reported as 8.5 µM (ahcY; enzyme activity; inhibitor).
`Cn1nccc1[C@]1(CNC(=O)c2ccc(F)c(F)c2-c2ccc(C(F)(F)F)cc2)NC(=O)NC1=O` gave an IC50 of greater than 100 µM (CTSS; enzyme activity; inhibitor).
`C#CCN(C)CCCCCCCOc1cccc(CN(C)c2c3c(nc4ccccc24)CCCC3)c1` gave an IC50 of 7.68 µM (MAOA; enzyme activity; inhibitor; fluorescence).
For `CNC(=O)c1ccc(-c2cnn3ccc(C(=O)N(C)c4ccc(Cl)c(C(=O)O)c4)cc23)cc1`, the IC50 was greater than 30 µM (Alpha-1A adrenergic receptor (ADRA1A, Homo sapiens, UniProt P35348); cell-free assay).
